Measurements published in the EternaBench riboswitch data.

Test system: MS2 coat protein
Experiment: apparent Kd, MS2 coat protein; higher = weaker binding; RNA-MaP array; FMN 200 µM where present
How it was run: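 Apparent Kd: the median of filtered binding-curve fits from single clusters. Designs were transcribed on Illumina sequencing-chip clusters by stalled E. coli RNA polymerase and titrated with SNAP-549-labelled MS2 coat protein from 0.7 or 1.5 nM, doubling to 3 µM, in 100 mM Tris-HCl pH 7.5, 80 mM KCl, 4 mM MgCl2, BSA, DTT, yeast tRNA and Tween-20. Each series ran without and then with constant ligand, and green signal was normalised to red-channel RNA signal and control-cluster median Fmax.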

[1] = designed as: ON switch for flavin mononucleotide, no ligand
[2] = ligand present: flavin mononucleotide, designed as: ON switch for flavin mononucleotide
[3] = designed as: OFF switch for flavin mononucleotide, no ligand
[4] = ligand present: flavin mononucleotide, designed as: OFF switch for flavin mononucleotide

Row | Sequence | apparent Kd [1] | apparent Kd [2] | apparent Kd [3] | apparent Kd [4]
1 | AUAUCAUACCAAGGAUAUUUAAGAUUUGUGUAGACAUGAGGAUCACCCAUGUGGCGUUAGUCACGGGAGAAGGUGGUAUGAUAU | 978 nM | 205 nM | – | –
2 | GUGUAGAUAGCAGGAUAUCUAUUUCCUACAUGAGGAUCACCCAUGUAGAUGAUCACCCAUGUAAAGGAGAAGGGCUAUCUAUAC | 367 nM | 165 nM | – | –
3 | CUCAUGUGAGGAUAUAGUACUUCUUCUAUUAUUAUUGAGUACUAGAAGGCACAUGAGGAUCACCCAUGUAGUAC | – | – | 16 nM | 16.3 nM
4 | AUUUUAAUGUCAGGAUAUAUUAGUUUUUACAUAGUAGAAGGGAUAAUUAUACUCAUGUACAUGAGGAUCACCCAUGUUAAAUAU | 139 nM | 44.5 nM | – | –
5 | GUAGUGUAUGUAGGAUAUGUGAAGGAAACAUUUACAGAAGGACAUGAGGAUCACCCAUGUAUUUCAGUCACCAAUGUGACUGAU | – | – | 24.7 nM | 43.4 nM
6 | UGGUACUAGGGAGGAUAUGGGAAGAAACAUGAGGAUCACCCAUGUUUAAGAAUGCCGAGAGGCAACUAGAAGGCCCUAGUACCU | 9.75 nM | 4.99 nM | – | –
7 | GAGACAUGUGAGAAGGCGCCACACGCGAGUGGGCGAGGAUAUCACAUGAGGAUCACCCAUGUUAGCCCUCGACCGCGACGCGGG | – | – | 10.1 nM | 47.3 nM
8 | AGCUAGUCAGGAUAUACGAAAAUGUCAGAGGCUGUGAAGGGACAUGAGGAUCACCCAUGUAGAAGGGACUAGCA | – | – | 96.8 nM | 136 nM
9 | AAUUGGAUGCAGAAGGCAUGGACGACUCGUCACAUUAACAUGAGGAUCACCCAUGUAAUAAGACAUGAGGAUAUGCAUCCUAAA | 7.68 nM | 5.49 nM | – | –
10 | CCACCUCCUGAGGAUAUUGCAUCACCCGACUGAUAAGAAGGCAGAACAUGAGGAUCACCCAUGUGGGUACUCCC | – | – | 82.5 nM | 77.2 nM
11 | AGCGUACAAGCUAACAUGAGGAUCACCCAUGUGGACUCAUGCGAGGAUAUCGGGAAGGAGGAUUCCGAGAAGGUGCGGUGAGCC | 148 nM | 38.1 nM | – | –
12 | UUCUAACGAGGAUAUCGAUGGUGGAACAUGAGGAUCACCCAUGUAUGAGAUAUUGUAGUUCGAGAAGGCGUUCAGU | – | – | 42.1 nM | 32.5 nM
13 | AGCUGUGGCCGAGGAUAUCUAUCCAAUAUAACCGAAAUAUAAUCGGACAUGAGGAUCACCCAUGUAGAGAAGGCGGUCUCAGCA | – | – | 19.8 nM | 25.5 nM
14 | UAUAUAUAGUAAGGAUAUGUAUAUAUUUUAUUAACAGAAGGUACUGACAUGAGGAUCACCCAUGUUUUAGUGUGGGCAUGUAGA | – | – | 76.7 nM | 100 nM
15 | AUAGAAGUCUAGAAGGACCUAGCUGUAUACCGUCGAGGUAUAUAGCUAGGUAGGAUAUGGGACAUGAGGAUCACCCAUGUGUUG | 32.9 nM | 9.19 nM | – | –
16 | CGCACUUAGCGAGGAUAUGUAAAACAUGAGGAUCACCCAUGUGAUUUAGCUCCAAUUUUAAUGACACAGAAGGCGCUUAGUGCG | – | – | 22.2 nM | 15.8 nM
17 | ACGUAUCAUGUCAGGAUAUAGCUAGCUACGGCUAGCUAGAAGGGACAUGAGGAUCACCCAUGUCAAAGAUACGU | – | – | 14 nM | 19 nM
18 | GGGUGGCGUAGAGGAUAUGUGGUACAUGAGGAUCACCCAUGUGCAUAUGAUGUUCGUGUGUCAUCAUAGAAGGCUACGUCGCUA | 132 nM | 62.9 nM | – | –
19 | AUGAGGUUAGGAUAUACAUGAGGAUCACCCAUGUUGGAGAAGGAAAUGUAAGUAGCGAGUAGAAGGAACGGAGC | – | – | 47 nM | 43.4 nM
20 | GCGUAAAAGAUCCUAUUUAUCUACAUGAGGAUCACCCAUGUGCAGGAUAUGCUAAAAUUAAAAUAGCAGAAGGGCAAUAACCGC | – | – | 54 nM | 179 nM
21 | GGAGAUACAUGAGGAUCACCCAUGUAGGAUAUCGGGCCCAUAUAUGGCGAAAGCCAUAUAUGGGCCGAGAAGGGCGUACACACC | – | – | 7.63 nM | 7.45 nM
22 | CUUGUACUCGGAGGAUAUCGAUAUCAAACAUGAGGAUCACCCAUGUUGAGGAUCACACAUGUAAAUGAGAAGGCUGACGUUGCU | 22.9 nM | 26.3 nM | – | –
23 | GAUCAACAUGAGGAUCACCCAUGUGAGGAUAUGAUACUAUGUACUUCGGUACAUAGUAUCAGAAGGCAUAUGAA | – | – | 56.7 nM | 98.5 nM
24 | CGAUUACGAGGAUAUUAUGGCCUCGACAUGAGGAUCACCCAUGUACAAACAUGAAUACCUUGAGAAGGCGUAGAGC | – | – | 67.7 nM | 67.3 nM
25 | ACAAAACAUGAGGAUCACCCAUGUGAGGAUAUGCGAAACAAACAAACAAACAAACAAAGCAGAAGGCACAACAA | – | – | 22.7 nM | 37.1 nM
26 | AAAUAAAUUAGCAUGAUAUCUUCACAUGAGGAUCACCCAUGUCAGGAUAUUUGUCCUAAAAGGACAGAGAAGGGACAUGCUAUA | – | – | 5.78 nM | 7.76 nM
27 | AAACCUAUAGGAUAUACAUGAGGAUCACCCAUGUUGCGAUUUUUUAGGUAACAGAUCCGUAGAAGGGUAGGUUA | – | – | 23.8 nM | 57.6 nM
28 | UCCUACAUGGGAGGAUAUCCUCAAGAGACAUGAGGAUCACCCAUGUAUUAUAUGCCUCAUGGCAUGGAGAAGGCCCAUGUAGGU | 205 nM | 157 nM | – | –

Row | Sequence | apparent Kd [1] | apparent Kd [2] | apparent Kd [3] | apparent Kd [4]
29 | AUUUAUGGCCAGAAGGACAUGAGGAUCACCCAUGUAGGAUAUGGACGAUUUUGCUCGACGGUUUGUUAAGGAAGCACCGGUGGU | 12.4 nM | 6.52 nM | – | –
30 | GAGUGGAGGUAAGGAUAUAUAAUGAUAAUCACAGUAGAAGGUACUAACAUGAGGAUCACCCAUGUAGGACUAUACCAGAGAGGG | 16.9 nM | 15.3 nM | – | –
31 | AAAUAACCUAGCAAAAUUUCCUCACAUGAGGAUCACCCAUGUAGAAGGUUAACCUAAUAUAGGAUAAAGGAUAUACGUGCUAGG | – | – | 7.58 nM | 19.9 nM
32 | UGUUGUAUUACAGGAUAUCUAGUAUUUUUAUAUAGAGAAGGGUAUUCACAUGAGGAUCACCCAUGUAUAUACGAGGAAGUUGUG | 30.3 nM | 32.2 nM | – | –
33 | CGACACAUGAGGGUCUCCCAUGACAUGAGGAUCACCCAUGUGCAGGAUAUACGUGUGAUGGUAUAGUAGAAGGGCACUCUAUGC | – | – | 368 nM | 392 nM
34 | AAUAACAGAGGAUAUACUAUUUUAUGUAUUUAUUAUUUUGAACAUGAGGAUCACCCAUGUAGAAGGCUGAAUAA | – | – | 22.7 nM | 21.7 nM
35 | UCAAGUAUGUAGGAUAUCGAUGUCUUCGGACAUCGAGAAGGACGUACAUGAGGAUCACCCAUGUAACUUGCAUG | – | – | 60.5 nM | 37.4 nM
36 | AAUUAUUUACAGAAGGAGUAAGAUUAUGUAUUACUAGGAUAUGUUCACAUGAGGAUCACCCAUGUCAUUGUAGGUUUUAUAUGU | – | – | 10.8 nM | 8.19 nM
37 | AUUCUUGGGCAAGGAUAUCCUGUGCGGUUCCGGCUCGUGUCUGUCACAUGAGGAUCACCCAUGUGGGAGAAGGUGCCUGCGGUC | – | – | 6.86 nM | 7.2 nM
38 | GUAAAGUGAGGAUAUGGUAAAUUAAUUAUUUAGUAAUUAAUCCAGAAGGCACAUGAGGAUCACCCAUGUAAAUG | – | – | 30.7 nM | 51.4 nM
39 | GCUGUGGCAUGAGGAUAUGGACAGCUUUGCUGUCCAGAAGGCAUGUCAAUAGACAUGAGGAUCACCCAUGUAGUUAACACAGCA | 498 nM | 39.4 nM | – | –
40 | UCGACCAGCGCCAGCCGAACAUGAGGAUCACCCAUGUACUCCAGAAGGCCGCCCAAGAACGGAGUGGAGGAUAUGGAGGUUCUC | 38 nM | 35.5 nM | – | –
41 | AUUGUGUGAGGAUAUUAGUAGUAAAUGAAUAAAAUUAUUACUGAGAAGGCACAUGAGGAUCACCCAUGUUCCUU | – | – | 19.1 nM | 138 nM
42 | CCGCAAAAGGAGGAUAUCGUAUCGGAUACGAUACGAGAAGGCUUUACAUGAGGAUCACCCAUGUGUCCUAGCGG | – | – | 13.7 nM | 19.2 nM
43 | GUGUACAGAGGAUAUACUUGAAUCUAGCGAAGCUAGGUUCGACAUGAGGAUCACCCAUGUAGAAGGCUGUACAC | – | – | 12.7 nM | 17.4 nM
44 | GGGUACAUCGGAGGAUAUCAUGUAAAUACAUGAGGAUCACCCAUGUCGAUGGAGAGAUCGGAGAUUGAGAAGGCCGAUGUACCG | 97.4 nM | 41 nM | – | –
45 | AUGGACGUCGUAGGAUAUGUAGGAUUCUCGUACAUGAGGAUCACCCAUGUUGACGUCAAGGUCGGACAGAAGGGCGGUGUCUAU | 584 nM | 65.4 nM | – | –
46 | CUGUGUUGCGGGCAGGAUAUGUAUUGGAGUACAUGAGGAUCACCCAUGUGCGGGUGUUUCACCCGACAGAAGGGCCAAUCGCGAC | 128 nM | 24.5 nM | – | –
47 | GAUCUGGCAGGAUAUACAUGAGGAUCACCCAUGUGCGAGCUAGCGAAAGCUAGCUCAGGUAGAAGGGUCAGAUC | – | – | 12.7 nM | 15.5 nM
48 | UAGAAGUCAGGAUAUCCAGCUCGUCACUUGCGUGAUGAGUUGGAGAAGGGACAUGAGGAUCACCCAUGUAAAGC | – | – | 53.7 nM | 46.5 nM
49 | UGCGAACAGGCUAACAUGAGGAUCACCCAUGUGGACUCAUGGUAGGAUAUCGGGAAGGAGGAAACCGAGAAGGGCCGGUGAGCU | 217 nM | 150 nM | – | –
50 | UUAUGCUUUAAGAAGGUUCAAACUACAUAUUGCGCACAUGAGGAUCACCCAUGUUGGUGAAUAAGAAAGGAUAUUAGACUGUGC | – | – | 332 nM | 223 nM
51 | UCAUGUCCUGAGGAUAUGUAGCGGAUAAACGCAACAGAAGGCAGGACAUGAGGAUCACCCAUGUGUGCCUUCUA | – | – | 96.6 nM | 14.2 nM
52 | AGUAGACAAGGAUAUACAUGAGGAUCACCCAUGUGUGAAGGCCAGGAGGCUCCUCCCUGUAGAAGGUGUCGAGU | – | – | 104 nM | 293 nM
53 | GCUUAUAGAGGAUAUACAGAUUAUUACAUGAGGAUCACCCAUGUUCUUCAAUGUAUAUAUGUAGAAGGCUAAGGAU | – | – | 61.5 nM | 257 nM
54 | CUGACCUGUGUCAGGAUAUCGUUUGCCAUUGUGACUGAGAAGGGACAUGAGGAUCACCCAUGUCGAGCGACGGG | – | – | 28.4 nM | 35.6 nM
55 | AAUAACAGAGGAUAUACUAUUUUAUGUGUUUGUUAUUUUAAACAUGAGGAUCACCCAUGUAGAAGGCUGAUUGA | – | – | 46.7 nM | 46.6 nM
